One compound from ChEMBL document CHEMBL4422663, “Suppression of Tumor Growth and Metastases by Targeted Intervention in Urokinase Activity with Cyclic Peptides” (J Med Chem, 2019) can be followed below.

Active and inactive are the calls of the source. The rule behind the calls is not given here. Positions of bridges follow the written chain, without caps; N, C: chain ends. Residues, ends and D or L forms follow the SMILES beside them. Some results are limits rather than exact numbers.

The target in assay [1] is T1, Urokinase-type plasminogen activator (Mus musculus, UniProt P06869). The assay is described as follows: Inhibition of mouse uPA serine protease domain preincubated for 15 mins followed by chromogenic substrate addition.
Assay [2] addresses Plasma kallikrein (Homo sapiens, UniProt P03952). In words: Inhibition of human plasma kallikrein preincubated for 15 mins followed by chromogenic substrate addition.
The target of assay [3] is Plasminogen (Homo sapiens, UniProt P00747). The assay is described as follows: Inhibition of human plasmin preincubated for 15 mins followed by chromogenic substrate addition.
Assay [4] has as its target Plasminogen (Mus musculus, UniProt P20918). The assay is described as follows: Inhibition of mouse plasmin preincubated for 15 mins followed by chromogenic substrate addition.
The target in assay [5] is Prothrombin (Homo sapiens, UniProt P00734). The assay is described as follows: Inhibition of human thrombin preincubated for 15 mins followed by chromogenic substrate addition.
Assay [6] can be described thus: Inhibition of mouse trypsin preincubated for 15 mins followed by chromogenic substrate addition.
For assay [7], the target named is Coagulation factor XI (Homo sapiens, UniProt P03951). In words: Inhibition of human factor 11a preincubated for 15 mins followed by chromogenic substrate addition.
For assay [8], the target named is T2, Suppressor of tumorigenicity 14 protein (Homo sapiens, UniProt Q9Y5Y6).
T2 sequence (Q9Y5Y6 whole entry): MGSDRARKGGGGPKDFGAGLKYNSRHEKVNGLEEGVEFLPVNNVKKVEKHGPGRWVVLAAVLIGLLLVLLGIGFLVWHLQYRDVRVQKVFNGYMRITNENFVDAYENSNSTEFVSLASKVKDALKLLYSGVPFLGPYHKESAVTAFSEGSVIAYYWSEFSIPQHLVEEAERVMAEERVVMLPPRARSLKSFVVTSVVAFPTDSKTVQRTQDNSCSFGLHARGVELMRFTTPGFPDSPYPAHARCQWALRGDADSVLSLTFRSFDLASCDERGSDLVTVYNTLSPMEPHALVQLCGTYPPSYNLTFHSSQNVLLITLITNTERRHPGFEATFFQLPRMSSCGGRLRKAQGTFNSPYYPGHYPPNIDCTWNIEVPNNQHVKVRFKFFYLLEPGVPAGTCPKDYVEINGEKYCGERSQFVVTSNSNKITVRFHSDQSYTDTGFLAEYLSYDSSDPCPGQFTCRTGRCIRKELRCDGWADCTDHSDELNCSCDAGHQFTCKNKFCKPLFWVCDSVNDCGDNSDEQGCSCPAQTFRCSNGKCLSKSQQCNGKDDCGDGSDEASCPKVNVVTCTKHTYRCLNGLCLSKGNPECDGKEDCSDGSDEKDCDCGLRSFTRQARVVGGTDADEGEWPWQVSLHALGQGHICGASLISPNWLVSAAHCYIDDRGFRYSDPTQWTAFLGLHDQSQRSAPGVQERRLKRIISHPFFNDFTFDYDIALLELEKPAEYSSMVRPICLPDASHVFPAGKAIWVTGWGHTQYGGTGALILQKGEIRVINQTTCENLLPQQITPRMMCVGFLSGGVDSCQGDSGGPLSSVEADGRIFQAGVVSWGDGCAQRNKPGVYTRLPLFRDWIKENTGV
The assay is described as follows: Inhibition of human matriptase preincubated for 15 mins followed by chromogenic substrate addition.

Assay [9] has as its target T1, Urokinase-type plasminogen activator. The assay is described as follows: Binding affinity to mouse uPA expressed in HEK2936E cells by ITC assay. A general note: ITC needs no label: the signal is the heat of the interaction.
Assay [10] has the same target. In words: Inhibition of uPA in presence of 75% mouse […] measured at 2 hrs. The method, boiled down: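 Peptide was preincubated in 75% murine plasma for 0–24 h (sampled at 0, 2, 8 and 24 h). Residual uPA-inhibitory activity was then measured and expressed as IC50.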
The subject of assay [11] is CT26. The assay is described as follows: Anti-tumor activity against […] mouse CT26 cells allografted in Balb/c mouse assessed as tumor growth inhibition at 1.13 mg/kg, ip administered daily for 15 days and measured on day 16 […]. The following applies: read-out: TGI. The assay is classed as functional. The method, boiled down: (§1)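 CT-26 cells implanted subcutaneously in right flank of Balb/c mice; once tumors reached about 150~200 mm3, daily intraperitoneal dosing with peptide or saline for 15 days. Mice sacrificed on Day 16; tumors resected and weighed; tumor growth reduction relative to saline group.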

Assay [12] has as its system CT26. The assay is described as follows: Anti-tumor activity against GFP expressing mouse CT26 cells allografted in Balb/c mouse assessed as tumor growth inhibition at 11.3 mg/kg, ip administered daily for 15 days and measured on day 16 […]. The assay is classed as functional. Conditions: read-out: TGI. The method, boiled down:
as §1

Assay [13] deals with CT26. In words: Antimetastatic activity against GFP-fused mouse CT26 cells allografted in Balb/c mouse assessed as reduction genomic DNA of metastatic cells at 1.13 mg/kg, ip administered daily for 15 days by qPCR analysis. The assay is classed as functional, organism-based. The method, boiled down:
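Lung-metastasis model: male Balb/c (~20 g, 6/group) given 10^6 GFP-CT-26 cells iv, then daily ip dosing from Day 1 to 15, killed on Day 16. Total DNA (200 ng) from homogenized lungs went to SYBR Green qPCR (287 bp amplicon, 45 cycles). The standard curve used CT-26 genomic DNA spiked into normal lung DNA at 0.135–100%.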
In general terms: Quantitative PCR measures a nucleic acid by following its amplification.

Assay [14] has as its target Urokinase-type plasminogen activator (Mus musculus) (UniProt P06869). In words: Inhibition of the intrinsic peri-cellular uPA in mouse CT26 cells assessed as reduction in cell invasion at 33 to 100 uM by Transwell invasion assay relative to control.

T1 sequence (P06869 21-178 limits assumed): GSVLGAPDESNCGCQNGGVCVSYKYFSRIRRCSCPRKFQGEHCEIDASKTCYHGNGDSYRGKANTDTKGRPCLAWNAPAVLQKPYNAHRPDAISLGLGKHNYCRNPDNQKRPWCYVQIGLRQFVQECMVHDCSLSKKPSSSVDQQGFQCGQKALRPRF
T1 sequence (P06869 180-433 limits assumed): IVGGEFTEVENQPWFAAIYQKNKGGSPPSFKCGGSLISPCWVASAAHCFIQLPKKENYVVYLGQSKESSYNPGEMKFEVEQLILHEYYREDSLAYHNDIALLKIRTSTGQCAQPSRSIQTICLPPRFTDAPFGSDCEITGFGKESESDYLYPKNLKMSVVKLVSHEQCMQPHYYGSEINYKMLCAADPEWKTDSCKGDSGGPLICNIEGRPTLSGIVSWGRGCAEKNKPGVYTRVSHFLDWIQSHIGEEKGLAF
Sequence of Urokinase-type plasminogen activator (Mus musculus) (P06869 21-178 limits assumed): as the sequence (P06869 21-178 limits assumed) above
Sequence of Urokinase-type plasminogen activator (Mus musculus) (P06869 180-433 limits assumed): as the sequence (P06869 180-433 limits assumed) above
Sequence of Plasminogen (Homo sapiens, UniProt P00747) (P00747 97-580 limits assumed): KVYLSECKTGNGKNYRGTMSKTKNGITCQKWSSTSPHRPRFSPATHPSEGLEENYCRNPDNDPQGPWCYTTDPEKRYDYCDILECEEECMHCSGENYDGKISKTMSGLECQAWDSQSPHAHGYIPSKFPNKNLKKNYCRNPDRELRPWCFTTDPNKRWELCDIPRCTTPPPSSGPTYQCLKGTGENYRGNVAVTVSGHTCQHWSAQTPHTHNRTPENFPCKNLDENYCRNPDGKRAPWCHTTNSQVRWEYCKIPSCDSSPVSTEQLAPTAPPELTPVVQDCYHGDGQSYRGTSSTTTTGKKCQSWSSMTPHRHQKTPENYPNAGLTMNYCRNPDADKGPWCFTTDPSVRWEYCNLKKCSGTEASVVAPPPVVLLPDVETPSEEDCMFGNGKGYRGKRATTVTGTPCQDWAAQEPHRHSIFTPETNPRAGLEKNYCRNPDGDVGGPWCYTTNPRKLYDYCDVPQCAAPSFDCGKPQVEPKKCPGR
Sequence of Plasminogen (Homo sapiens, UniProt P00747) (P00747 581-810 limits assumed): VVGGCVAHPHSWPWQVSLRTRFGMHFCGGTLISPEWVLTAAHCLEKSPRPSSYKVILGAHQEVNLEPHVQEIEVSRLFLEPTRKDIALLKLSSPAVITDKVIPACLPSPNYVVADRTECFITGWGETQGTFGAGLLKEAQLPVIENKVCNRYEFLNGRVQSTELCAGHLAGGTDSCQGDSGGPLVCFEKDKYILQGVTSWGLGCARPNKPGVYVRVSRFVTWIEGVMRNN
Sequence of Coagulation factor XI (P03951 19-387 limits assumed): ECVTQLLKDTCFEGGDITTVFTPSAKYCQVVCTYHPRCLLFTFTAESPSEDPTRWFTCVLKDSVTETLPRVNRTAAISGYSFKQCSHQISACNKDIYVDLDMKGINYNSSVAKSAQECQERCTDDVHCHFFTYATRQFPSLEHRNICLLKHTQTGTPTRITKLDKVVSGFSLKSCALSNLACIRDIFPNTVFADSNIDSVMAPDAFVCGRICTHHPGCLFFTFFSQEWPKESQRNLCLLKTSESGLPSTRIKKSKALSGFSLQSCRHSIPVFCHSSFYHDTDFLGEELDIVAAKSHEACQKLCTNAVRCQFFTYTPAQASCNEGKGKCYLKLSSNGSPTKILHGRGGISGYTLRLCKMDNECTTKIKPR
Sequence of Coagulation factor XI (P03951 388-625 limits assumed): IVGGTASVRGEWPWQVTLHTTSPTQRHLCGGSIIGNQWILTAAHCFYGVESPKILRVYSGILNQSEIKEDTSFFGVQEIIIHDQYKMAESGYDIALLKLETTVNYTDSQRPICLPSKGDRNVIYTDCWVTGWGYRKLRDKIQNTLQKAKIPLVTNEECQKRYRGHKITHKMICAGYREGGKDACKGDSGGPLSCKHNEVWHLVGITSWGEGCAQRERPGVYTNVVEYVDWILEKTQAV
Sequence of Plasminogen (Mus musculus, UniProt P20918) (P20918 98-581 limits assumed): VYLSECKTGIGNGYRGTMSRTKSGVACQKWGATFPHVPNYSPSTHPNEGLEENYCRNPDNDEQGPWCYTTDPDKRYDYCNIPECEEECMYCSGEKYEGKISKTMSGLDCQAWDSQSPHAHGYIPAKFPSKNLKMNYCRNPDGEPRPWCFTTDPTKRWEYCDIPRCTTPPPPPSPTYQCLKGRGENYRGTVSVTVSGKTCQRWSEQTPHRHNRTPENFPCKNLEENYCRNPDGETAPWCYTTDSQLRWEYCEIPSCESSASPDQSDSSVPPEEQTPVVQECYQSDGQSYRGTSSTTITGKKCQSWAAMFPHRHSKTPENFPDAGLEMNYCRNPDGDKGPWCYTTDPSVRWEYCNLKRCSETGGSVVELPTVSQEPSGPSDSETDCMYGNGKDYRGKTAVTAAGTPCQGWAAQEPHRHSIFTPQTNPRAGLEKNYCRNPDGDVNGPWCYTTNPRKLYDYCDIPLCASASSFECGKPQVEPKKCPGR
Sequence of Plasminogen (Mus musculus, UniProt P20918) (P20918 582-812 limits assumed): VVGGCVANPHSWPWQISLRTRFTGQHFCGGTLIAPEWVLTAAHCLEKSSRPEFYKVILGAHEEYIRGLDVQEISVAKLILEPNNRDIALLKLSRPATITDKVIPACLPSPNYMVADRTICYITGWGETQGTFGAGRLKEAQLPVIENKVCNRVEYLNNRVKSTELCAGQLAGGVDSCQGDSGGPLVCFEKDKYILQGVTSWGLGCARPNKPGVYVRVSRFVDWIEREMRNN
Sequence of Plasma kallikrein (P03952 20-390 limits assumed): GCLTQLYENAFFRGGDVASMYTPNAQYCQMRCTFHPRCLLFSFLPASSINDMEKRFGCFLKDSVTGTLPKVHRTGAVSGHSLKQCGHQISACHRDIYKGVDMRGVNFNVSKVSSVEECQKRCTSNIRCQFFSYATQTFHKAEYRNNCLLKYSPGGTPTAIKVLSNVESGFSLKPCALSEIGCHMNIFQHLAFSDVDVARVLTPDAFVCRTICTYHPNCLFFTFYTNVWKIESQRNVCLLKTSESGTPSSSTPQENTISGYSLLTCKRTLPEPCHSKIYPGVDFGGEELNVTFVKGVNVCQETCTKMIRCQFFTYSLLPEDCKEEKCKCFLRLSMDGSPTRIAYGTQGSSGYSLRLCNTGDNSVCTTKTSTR
Sequence of Plasma kallikrein (P03952 391-638 limits assumed): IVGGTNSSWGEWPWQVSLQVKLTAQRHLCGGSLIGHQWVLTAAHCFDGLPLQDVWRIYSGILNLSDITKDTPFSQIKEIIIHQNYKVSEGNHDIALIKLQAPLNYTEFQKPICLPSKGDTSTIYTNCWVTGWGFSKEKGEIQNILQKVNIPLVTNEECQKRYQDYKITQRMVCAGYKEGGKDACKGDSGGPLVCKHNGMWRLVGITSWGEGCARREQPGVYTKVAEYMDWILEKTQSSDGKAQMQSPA

As a reminder, the Ki is a dissociation constant, usually derived from enzyme kinetics or from competition with a known ligand. Low readings indicate tighter binding, high ones weaker binding. Broadly, the Kd is the free concentration of one partner at which half of the binding sites on the other are occupied at equilibrium, for simple one-to-one binding. One may read the IC50 as the concentration that inhibits the measured activity by half. The inhibition is how much of the control response was suppressed. In the case of `CC[C@H](C)[C@@H]1NC(=O)[C@H](Cc2ccc(O)cc2)NC(=O)[C@H](CCCNC(=N)N)NC(=O)[C@H](CO)NC(=O)[C@H](Cc2ccc(O)cc2)NC(=O)[C@H](C)NC(=O)[C@@H]2CCCN2C(=O)[C@@H](N)CSSC[C@@H](C(=O)O)NC(=O)CNC1=O` (H-CPAYSRYIGC-OH; disulfide 1-10), the Ki in assay [1] is 15.3 nM; in assay [2] it was over 25000 nM; in assay [3], over 25000 nM; in assay [4], over 25000 nM; in [5] it was over 25000 nM; in assay [6], 2100 nM. Besides, the Ki in assay [7] and in [8] was over 25000 nM each time. This compound also gave a Kd in assay [9] of 10.6 nM. Besides, in [10], the IC50 was 11.9 nM. Further, the inhibition in vivo at 1.13 mg/kg in [11] was 36.1%. Further, in assay [12], the inhibition in vivo at 11.3 mg/kg turned out to be 56.8%. In addition, in assay [13], the result was inactive. The inhibition in [14] is 70 to 80%.
